From ChEMBL document CHEMBL3425410, “Specificity and inhibitory mechanism of andrographolide and its analogues as antiasthma agents on NF-κB p50” (J Nat Prod, 2015)
Calls of active or inactive are those of the source. The calls are words filed in the database; no cut-off is given here.

Key:
[1] = target: T1, Nuclear factor NF-kappa-B p105 subunit (Homo sapiens, UniProt P19838); assay: (§1) Inhibition of TNF-alpha-stimulated NF-kappaB p50 (unknown origin) expressed in HEK293 cells preincubated for 4 hrs followed by TNF-alpha challenge measured after 24 hrs by secreted alkaline phosphatase reporter assay; format: cell-based
T1 sequence (P19838 whole entry): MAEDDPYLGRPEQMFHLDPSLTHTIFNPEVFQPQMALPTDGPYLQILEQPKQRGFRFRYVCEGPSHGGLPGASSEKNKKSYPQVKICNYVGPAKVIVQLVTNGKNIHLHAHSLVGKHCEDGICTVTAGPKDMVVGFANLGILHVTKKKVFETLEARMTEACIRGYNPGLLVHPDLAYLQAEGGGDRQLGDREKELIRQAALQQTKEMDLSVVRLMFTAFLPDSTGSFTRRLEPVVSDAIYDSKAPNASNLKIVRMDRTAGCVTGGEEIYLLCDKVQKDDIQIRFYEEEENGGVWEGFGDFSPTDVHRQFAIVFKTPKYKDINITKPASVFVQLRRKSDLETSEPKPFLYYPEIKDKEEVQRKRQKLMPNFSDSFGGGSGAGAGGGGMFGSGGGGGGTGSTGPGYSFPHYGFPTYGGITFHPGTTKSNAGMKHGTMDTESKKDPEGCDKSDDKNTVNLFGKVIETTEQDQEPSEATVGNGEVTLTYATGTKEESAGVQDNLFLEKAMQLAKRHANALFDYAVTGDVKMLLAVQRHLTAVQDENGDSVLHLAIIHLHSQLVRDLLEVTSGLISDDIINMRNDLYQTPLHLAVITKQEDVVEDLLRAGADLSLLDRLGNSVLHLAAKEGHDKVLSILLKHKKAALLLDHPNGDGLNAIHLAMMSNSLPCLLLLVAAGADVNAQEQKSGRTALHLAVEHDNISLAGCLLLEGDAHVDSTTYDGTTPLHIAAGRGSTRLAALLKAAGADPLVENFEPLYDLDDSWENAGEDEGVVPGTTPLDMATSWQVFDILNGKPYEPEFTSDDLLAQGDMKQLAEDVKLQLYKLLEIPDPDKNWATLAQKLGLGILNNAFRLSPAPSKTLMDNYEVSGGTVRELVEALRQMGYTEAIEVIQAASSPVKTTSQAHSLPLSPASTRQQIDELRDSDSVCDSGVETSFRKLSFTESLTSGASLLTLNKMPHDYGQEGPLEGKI
Procedure, shortened: (§2)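 HEK293 stably transfected with NF-κB/SEAP, grown in DMEM/10% FBS/500 μg/mL G418 and seeded at ~2 × 10^5 cells/well to ~70% confluence. Pretreated 4 h with rising compound concentrations or 0.05% DMSO, then TNF-α 10 ng/mL for 24 h. Secreted SEAP measured by kit, with TNF-α-induced untreated cells as 100%. Quadruplicates, mean; IC50 from the concentration curve.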

[2] = Cytotoxicity against human Jurkat T cells assessed as appearance of necrotic cells at 25 uM after 24 hrs by annexin V-FLUOS/propidium iodide staining-based flow cytometric analysis; format: cell-based
Procedure, shortened: (§3)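 Jurkat T lymphocytes kept at 37 °C, 5% CO2 in RPMI1640 with 10% FBS and 1% streptomycin/penicillin. Exposed to 25 μM compound for 24 h, then stained with annexin-V-FLUOS and propidium iodide and read by flow cytometry. Viable cells are negative for both stains.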

[3] = target: T2, Nuclear factor NF-kappa-B p105 subunit (Homo sapiens) (UniProt P19838); assay: Binding affinity to 6His-tagged recombinant human NF-kappaB p50 N-terminal domain expressed in Escherichia coli BL21 (DE3) at 4:1 compound to protein molar ratio after 2 hrs by mass spectrometric analysis
T2 sequence (whole entry): T1 sequence (P19838 whole entry)
Procedure, shortened: (§4)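 Recombinant 6His-tagged p50 NTD (E. coli BL21(DE3), Ni-NTA then Superdex 200 gel filtration, dialysed into PBS) at 20 μM, incubated with compound in PBS with 1 mM EDTA, 10 μM β-mercaptoethanol, 5% glycerol (v/v), 37 °C, 2 h. Acetic acid quench, reversed-phase column, ESI-MS at m/z 500–3000. Reaction extent scored from adduct versus unbound protein across rising molar ratios.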

[4] = Cytotoxicity against human Jurkat T cells assessed as appearance of viable cells at 25 uM after 24 hrs by annexin V-FLUOS/propidium iodide staining-based flow cytometric analysis; format: cell-based; settings: read-out: Activity; procedure, shortened: as §3
[5] = Cytotoxicity against human Jurkat T cells assessed as appearance of late apoptotic cells at 25 uM after 24 hrs by annexin V-FLUOS/propidium iodide staining-based flow cytometric analysis; format: cell-based; procedure, shortened: as §3
[6] = Cytotoxicity against human Jurkat T cells assessed as appearance of early apoptotic cells at 25 uM after 24 hrs by annexin V-FLUOS/propidium iodide staining-based flow cytometric analysis; format: cell-based; procedure, shortened: as §3
[7] = target: T2, Nuclear factor NF-kappa-B p105 subunit (Homo sapiens); assay: as §1; format: cell-based; procedure, shortened: as §2
[8] = target: T2, Nuclear factor NF-kappa-B p105 subunit (Homo sapiens); assay: Binding affinity to 6His-tagged recombinant human NF-kappaB p50 N-terminal domain expressed in Escherichia coli BL21 (DE3) up to 10:1 compound to protein molar ratio after 2 hrs by mass spectrometric analysis; procedure, shortened: as §4
[9] = Cytotoxicity against human Jurkat T cells assessed as apoptosis after 24 hrs by annexin V-FLUOS/propidium iodide staining-based flow cytometric analysis; format: cell-based; procedure, shortened: as §3
[10] = target: T2, Nuclear factor NF-kappa-B p105 subunit (Homo sapiens); assay: Inhibition of TNF-alpha-stimulated NF-kappaB p50 (unknown origin) expressed in HEK293 cells at 1 to 100 uM preincubated for 4 hrs followed by TNF-alpha challenge measured after 24 hrs by secreted alkaline phosphatase reporter assay; format: cell-based; procedure, shortened: as §2
[11] = target: T2, Nuclear factor NF-kappa-B p105 subunit (Homo sapiens); assay: Binding affinity to 6His-tagged recombinant human NF-kappaB p50 N-terminal domain expressed in Escherichia coli BL21 (DE3) up to 50:1 compound to protein molar ratio after 2 hrs by mass spectrometric analysis; procedure, shortened: as §4

| SMILES | IC50 [1] [µM] | Activity [2] [%] | Activity [3] | viability at 24 h, 25 µM [4] [%] | Activity [5] [%] | Activity [6] [%] | inhibition [7] | Activity [8] | Activity [9] | inhibition [10] | Activity [11] |
| --- | --- | --- | --- | --- | --- | --- | --- | --- | --- | --- | --- |
| C=C1CC[C@@H]2[C@](C)(COC(C)=O)[C@H](OC(C)=O)CC[C@@]2(C)[C@@H]1C/C=C1\C=COC1=O | 11.1 | 0.24 | Active | 13.6 | 47.95 | 38.24 |  |  |  |  |  |
| C=C1CC[C@@H]2[C@](C)(CO)[C@H](O)CC[C@@]2(C)[C@@H]1CCC1=CCOC1=O [DEOXYANDROGRAPHOLIDE] |  |  |  |  |  |  | inactive | inactive | Non-toxic |  |  |
| C[C@]1(CO)[C@H]2CCC(=O)[C@@H](C/C=C3/SC(=S)NC3=O)[C@]2(C)CC[C@H]1O |  | 1.05 |  | 84.1 | 7.96 | 6.91 |  | inactive |  | inactive |  |
| C=C1CC[C@@H]2[C@](C)(CO)[C@H](O)CC[C@@]2(C)[C@@H]1C/C=C1/C(=O)OC[C@H]1O [ANDROGRAPHOLIDE] | 49.6 | 1.39 |  | 54.2 | 9.1 | 35.3 |  |  |  |  |  |
| C=C1CC[C@@H]2[C@](C)(CO[C@@H]3O[C@H](CO)[C@@H](O)[C@H](O)[C@H]3O)CCC[C@@]2(C)[C@@H]1CCC1=CCOC1=O [NEOANDROGRAPHOLIDE] |  |  |  |  |  |  | inactive | inactive | Non-toxic |  |  |
| C=C1CC[C@@H]2[C@](C)(CO)[C@H](O)CC[C@@]2(C)[C@@H]1/C=C/C1=CCOC1=O |  | 0.25 |  | 87.5 | 1.31 | 10.89 |  |  |  | inactive | Active |
| C[C@]1(CO)[C@H]2CCC(=O)[C@@H](C/C=C3\CCOC3=O)[C@]2(C)CC[C@H]1O |  | 0.33 |  | 87.9 | 5.52 | 6.29 |  | inactive |  | inactive |  |
| C=C1CC[C@@H]2[C@](C)(CO)[C@H](O)CC[C@@]2(C)[C@@H]1C/C=C1\C=COC1=O |  | 0.3 |  | 82.6 | 1.57 | 15.55 |  | inactive |  | inactive |  |
